# Activity calls are given as the source filed them. The rule behind the calls is not given here.
# How the values were obtained:
# A549 [1] = experiment: Antiproliferative activity against human A549 cells assessed as reduction in cell viability at 1 uM incubated for 48 hrs by MTT assay; assay type: functional, cell-based
# In short: (§1)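 Cells grown in DMEM with 10% heat-inactivated FBS and penicillin/streptomycin at 37 °C, 5% CO2, seeded at 7 × 10^3 cells/well. After 24 h, treated 48 h at 1, 10 or 50 μM. MTT 0.5 mg/mL added for 4 h at 37 °C, formazan dissolved in DMSO, A570 read. Eight replicate wells per group, at least three independent experiments, % of control, mean ± SEM.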
# U-87 MG [2] = experiment: Antiproliferative activity against human U-87MG cells assessed as reduction in cell viability at 50 uM incubated for 48 hrs by MTT assay relative to control; assay type: functional; conditions: for inhibition: U-87MG ATCC; in short: as §1
# A 172 [3] = experiment: Antiproliferative activity against human A172 cells assessed as reduction in cell viability at 1 uM incubated for 48 hrs by MTT assay; assay type: functional, cell-based; in short: as §1
# DU-145 [4] = experiment: Antiproliferative activity against human DU145 cells assessed as reduction in cell viability at 50 uM incubated for 48 hrs by MTT assay; assay type: functional, cell-based; in short: as §1
# U-87 MG [5] = experiment: Antiproliferative activity against human U-87MG cells assessed as reduction in cell viability at 1 uM incubated for 48 hrs by MTT assay relative to control; assay type: functional, U-87MG ATCC; in short: as §1
# DU-145 [6] = experiment: Antiproliferative activity against human DU145 cells assessed as reduction in cell viability at 1 uM incubated for 48 hrs by MTT assay; assay type: functional, cell-based; in short: as §1
# DU-145 [7] = experiment: Antiproliferative activity against human DU145 cells assessed as reduction in cell viability at 10 uM incubated for 48 hrs by MTT assay; assay type: functional, cell-based; in short: as §1
# A 172 [8] = experiment: Antiproliferative activity against human A172 cells assessed as reduction in cell viability at 10 uM incubated for 48 hrs by MTT assay; assay type: functional, cell-based; in short: as §1
# A 172 [9] = experiment: Antiproliferative activity against human A172 cells assessed as reduction in cell viability at 50 uM incubated for 48 hrs by MTT assay; assay type: functional, cell-based; in short: as §1
# A549 [10] = experiment: Antiproliferative activity against human A549 cells assessed as reduction in cell viability at 50 uM incubated for 48 hrs by MTT assay; assay type: functional, cell-based; in short: as §1
# A549 [11] = experiment: Antiproliferative activity against human A549 cells assessed as reduction in cell viability at 10 uM incubated for 48 hrs by MTT assay; assay type: functional, cell-based; in short: as §1
# U-87 MG [12] = experiment: Antiproliferative activity against human U-87MG cells assessed as reduction in cell viability at 10 uM incubated for 48 hrs by MTT assay relative to control; assay type: functional, U-87MG ATCC; in short: as §1
# Heme oxygenase 1 = molecular target: T1, Heme oxygenase 1 (Rattus norvegicus, UniProt P06762); experiment: Inhibition of Sprague-Dawley rat spleen microsome HO-1 assessed as bilirubin formation incubated for 60 mins by double-beam spectrophotometry; assay type: microsomes
# T1 sequence (P06762 whole entry): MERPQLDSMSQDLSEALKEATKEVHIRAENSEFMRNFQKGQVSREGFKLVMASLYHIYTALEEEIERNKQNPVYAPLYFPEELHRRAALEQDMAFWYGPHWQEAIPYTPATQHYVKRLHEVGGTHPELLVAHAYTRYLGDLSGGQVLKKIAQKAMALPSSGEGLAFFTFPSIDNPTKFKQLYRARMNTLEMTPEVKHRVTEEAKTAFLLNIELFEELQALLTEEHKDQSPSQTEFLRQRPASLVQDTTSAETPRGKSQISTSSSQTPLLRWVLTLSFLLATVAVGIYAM
# Heme oxygenase 2 = molecular target: T2, Heme oxygenase 2 (Rattus norvegicus, UniProt P23711); experiment: Inhibition of Sprague-Dawley rat brain microsome HO-2 assessed as bilirubin formation incubated for 60 mins by double-beam spectrophotometry; assay type: microsomes
# T2 sequence (P23711 whole entry): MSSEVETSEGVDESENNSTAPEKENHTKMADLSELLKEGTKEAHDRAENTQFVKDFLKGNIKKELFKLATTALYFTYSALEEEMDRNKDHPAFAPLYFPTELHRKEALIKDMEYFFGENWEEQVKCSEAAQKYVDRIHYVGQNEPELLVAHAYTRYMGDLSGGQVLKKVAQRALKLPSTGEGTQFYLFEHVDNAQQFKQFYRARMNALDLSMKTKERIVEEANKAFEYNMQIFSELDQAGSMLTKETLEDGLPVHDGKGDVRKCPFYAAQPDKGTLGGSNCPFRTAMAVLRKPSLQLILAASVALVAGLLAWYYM
# DU-145 [13] = experiment: Reduction in HO-1 expression in human DU-145 cells at 10 uM incubated for 48 hrs by Western blot analysis; assay type: functional, cell-based
# In short: (§2)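 Cells treated 48 h at 10 μM. Lysed in Tris/EDTA/EGTA/sucrose buffer with protease and phosphatase inhibitors, sonicated, spun. 30 μg protein resolved on 4–15% Bis-Tris gel, transferred to PVDF, probed for HO-1. Band density normalized to actin and given as fold change; three independent experiments, mean ± SEM.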
# U-87 MG [14] = experiment: Antiinvasive activity against human U-87 MG cells assessed as reduction in cell motility measured after 48 hrs by wound healing assay; assay type: functional, cell-based; conditions: U-87MG ATCC
# In short: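 Confluent U87MG monolayers (5 × 10^4 cells/well) scratched with a pipette tip, then cultured in 1% serum medium with or without 10 μM compound. Cells advancing into the wound counted at 24 and 48 h in three random high-power fields per well, duplicate wells, and expressed as % of control. Mean ± SEM.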
# [15] = molecular target: T3, Heme oxygenase 1 (Homo sapiens) (UniProt P09601); experiment: Inhibition of human HO-1 activity in human U-87MG cells assessed as bilirubin formation at 10 uM
# T3 sequence (whole entry): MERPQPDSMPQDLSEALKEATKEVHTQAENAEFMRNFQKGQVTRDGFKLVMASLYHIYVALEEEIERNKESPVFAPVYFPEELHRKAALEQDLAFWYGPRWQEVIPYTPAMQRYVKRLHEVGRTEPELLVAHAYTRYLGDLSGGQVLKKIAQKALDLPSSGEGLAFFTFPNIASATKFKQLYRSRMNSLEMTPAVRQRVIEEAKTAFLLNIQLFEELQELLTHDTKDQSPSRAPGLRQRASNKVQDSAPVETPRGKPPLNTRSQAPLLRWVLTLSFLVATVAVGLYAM
# U-87MG ATCC [16] = experiment: Reduction in VEGF release in human U-87 MG cells by ELISA; assay type: functional, cell-based
# In short: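 Confluent U87MG cells in 1% FBS medium treated 48 h with 10 μM compound or vehicle. VEGF-A in the conditioned medium measured by sandwich ELISA: capture antibody, biotinylated anti-human VEGF, HRP-streptavidin, TMB substrate, absorbance at 450 nm.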
# U-87MG ATCC [17] = experiment: Reduction in VEGF intracellular expression in human U-87 MG cells by Western blot analysis; assay type: functional, cell-based
# In short: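 U87MG cells treated 48 h with vehicle or 10 μM compound. Lysates (30 μg protein) resolved on 4–15% Bis-Tris gel and immunoblotted with goat polyclonal anti-VEGF; β-tubulin and β-actin antibodies also used.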
# H5V = experiment: Antiangiogenesis activity in mouse H5V cells assessed as decrease in tube like structure formation using culture medium derived from human U-87 MG cells treated at 10 uM for 48 hrs; assay type: functional, cell-based
# In short: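 Conditioned medium: subconfluent U87MG cells held 48 h at 37 °C in 1% FBS medium with 10 μM compound or vehicle, then spun and frozen. Overnight-starved H5V endothelial cells seeded on reduced-growth-factor basement membrane matrix and cultured 48 h at 37 °C in the conditioned medium. Tubes counted in three random fields and expressed as % of control.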
# [18] = molecular target: T3, Heme oxygenase 1 (Homo sapiens); experiment: Inhibition of human HO-1 activity in human U-87MG cells assessed as reduction in immunoreactivity in cytoplasm at 10 uM incubated for 48 hrs […]; assay type: cell-based
# In short: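 U87MG cells on coverslips treated 48 h at 10 μM or left untreated. Fixed in 4% paraformaldehyde, permeabilized with 0.2% Triton X-100, blocked with 0.1% BSA, probed with rabbit anti-HO-1 then Alexa Fluor 488 anti-rabbit. Nuclei counterstained with DAPI; random fields imaged by fluorescence microscopy.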
# U-87MG ATCC [19] = experiment: Reduction in HO-1 expression in human U-87MG cells at 10 uM incubated for 48 hrs by Western blot analysis; assay type: functional, cell-based; in short: as §2
# Rattus norvegicus = species: Rattus norvegicus; experiment: Selectivity index, ratio of IC50 for inhibition of Sprague-Dawley rat brain microsome HO-2 to IC50 for inhibition of Sprague-Dawley rat spleen microsome HO-1
Compound,inhibition (A549 [1]),inhibition (A 172 [3]),inhibition at 1 µM (U-87 MG [5]) [%],inhibition (A 172 [8]),inhibition (A 172 [9]),inhibition (A549 [11]),inhibition at 10 µM (U-87 MG [12]) [%],also measured
CN(C(=O)Cn1ccnc1)C(c1ccccc1)c1ccc(OCc2ccccc2)cc1 (configuration not stated),inactive,Active,20,Active,Active,inactive,20,inhibition (U-87 MG [2]): Active; inhibition (DU-145 [4]): Active; inhibition (DU-145 [6]): Active; inhibition (DU-145 [7]): Active; inhibition (A549 [10]): Active
CN(C(=O)Cn1ccnc1)c1ccccc1,,,,,,,,IC50 (Heme oxygenase 1): 2500 µM
CN(C(=O)Cn1ccnc1)C(c1ccccc1)C1CCCCC1 (configuration not stated),,Active,,Active,Active,,,
FC(F)(F)c1ccc(SC[C@@H]2CO[C@](CCc3ccc(Cl)cc3)(Cn3ccnc3)O2)nc1,,,,,,,,IC50 (Heme oxygenase 2): 16 µM; IC50 (Heme oxygenase 1): 2.1 µM
CN(C(=O)Cn1ccnc1)C(c1ccccc1)c1ccccc1,inactive,Active,,Active,Active,inactive,,Activity (DU-145 [13]): Active
CN(C(=O)Cn1ccnc1)C(c1ccccc1)c1ccc(I)cc1 (configuration not stated),inactive,,> 30,Active,Active,inactive,> 30,inhibition (U-87 MG [2]): Active; inhibition (DU-145 [4]): Active; inhibition (A549 [10]): Active; Activity (DU-145 [13]): Active
CN(C(=O)Cn1ccnc1)C(c1ccccc1)c1ccc(Cl)cc1 (configuration not stated),inactive,Active,> 60,Active,Active,inactive,> 60,Activity (U-87 MG [14]): Active; inhibition at 50 µM (U-87 MG [2]): > 60%; inhibition [15]: Active; Activity (U-87MG ATCC [16]): Active; Activity (U-87MG ATCC [17]): Active; Activity (H5V): Active; inhibition [18]: Active; Activity (U-87MG ATCC [19]): Active
CN(C(=O)Cn1ccnc1)C(c1ccccc1)C1CCCC1 (configuration not stated),,Active,,Active,Active,,,
CN(C(=O)Cn1ccnc1)C(c1ccccc1)c1cccc(Br)c1 (configuration not stated),inactive,inactive,> 30,inactive,inactive,inactive,> 30,inhibition at 50 µM (U-87 MG [2]): > 30%
O=C(Cn1ccnc1)NC(c1ccccc1)c1ccccc1,,,,,,,,Selectivity Index (Rattus norvegicus): 0.5
CN(C(=O)Cn1ccnc1)C(c1ccccc1)c1ccc(OCc2ccc(Br)cc2)cc1 (configuration not stated),inactive,,20,Active,Active,inactive,20,inhibition (U-87 MG [2]): Active; inhibition (DU-145 [4]): Active; inhibition (DU-145 [6]): Active; inhibition (DU-145 [7]): Active; inhibition (A549 [10]): Active
